KCNQ1 inh = blocks the human KCNQ1 potassium channel; P51787; CHO-K1 KCNQ1, FluxOR thallium flux fluorescence; hits give high values; B-score at 10 µM; actives 1.3% (n = 310,000); AID 2642;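 active = compounds whose thallium flux B-score, printed positive for inhibition, exceeds three library SD while starting fluorescence stays within three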;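 note: channel opened by potassium depolarization with thallium stimulus after 20 min compound exposure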
KCNQ1 pot = human KCNQ1 channel potentiation or activation; CHO-K1 KCNQ1, thallium flux FluxOR fluorescence; hits give high values; B-score at 10 µM; actives 0.35% (n = 310,000); AID 2648;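 active = fluorescence ratio B-score, a plate-corrected score, at least three library SD, with initial intensity B-score within 5 SD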
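Medium – assay buffer, equal DMSO in all wells · Material – CHO-K1 cell line with stable KCNQ1 potassium channel expression · Signal – kinetic FluxOR thallium fluorescence, 10-s 1-Hz baseline, 110-s post-stimulus read · Compound – single concentration per compound, DMSO matched to controls · Schedule – 37 °C overnight plating, 90-min dark dye load, 20-min compound pretreatment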
KCNK3 inh = human KCNK3 channel inhibition, primary screen. O14649. actives 0.84% (n = 340,000). CHO-KCNK3 thallium flux, FluxOR fluorescence; hits give low values. B-score at 10 µM;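 active = B-score under library mean minus 4 SD, starting fluorescence ratio at most library mean plus 5 SD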;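 note: more negative B-score means stronger inhibition of thallium flux through KCNK3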
Target sequence (O14649 whole entry, looked up): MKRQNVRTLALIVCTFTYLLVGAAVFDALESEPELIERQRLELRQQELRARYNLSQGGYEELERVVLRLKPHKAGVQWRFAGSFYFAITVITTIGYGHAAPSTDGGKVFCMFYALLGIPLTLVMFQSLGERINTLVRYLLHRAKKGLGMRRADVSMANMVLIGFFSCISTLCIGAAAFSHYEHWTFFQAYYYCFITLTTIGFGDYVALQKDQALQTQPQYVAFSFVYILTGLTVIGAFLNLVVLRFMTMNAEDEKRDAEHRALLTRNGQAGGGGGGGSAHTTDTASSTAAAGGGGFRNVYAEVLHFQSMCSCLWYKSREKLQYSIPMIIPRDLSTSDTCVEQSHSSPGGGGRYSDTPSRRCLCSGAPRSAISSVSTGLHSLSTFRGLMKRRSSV
KCC2 mod = modulates chloride dependent transport by human KCC2; KCC2 cells, thallium flux FluoZin-2 fluorescence; AID 1456; Q9H2X9; actives 2.2% (n = 190,000); B-score of Tl+ flux slope (higher = more flux/activation; lower = inhibition) at 10 µM;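 active = thallium flux slope and its plate-corrected score both differing from the plate sample mean at a set confidence after two filtering rounds, in either direction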;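 note: slope of fluorescence scaled to starting intensity during 10 to 20 s after thallium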
KCNK9 inh = human KCNK9 channel inhibition. Q9NPC2. HEK293 KCNK9, FluxOR thallium flux fluorescence; hits give low values. B-score at 10 µM. actives 1.2% (n = 310,000);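 active = ratio B-score over 3 SD below the library mean, with starting fluorescence within 5 SD of its mean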;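 note: negative B-score means less thallium flux so channel inhibition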
hERG rescue = shields human hERG channel from block by proarrhythmic agents. Q12809. CHO-hERG, FluxOR thallium flux, dofetilide IC70 present. activation (rescue from dofetilide block), less the hit threshold, % at 10 µM. actives 0.51% (n = 310,000);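 active = activation above the mean of controls blocked by dofetilide plus 5 SD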;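 note: thallium influx through hERG after potassium depolarization seen as dye fluorescence rise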
Each line names hits and unclear results; the compound was inactive in the other large screens. Rows were chosen to be rich in hits. Some 4.1% of all compounds tested hit in one or more screens of this group.

C=CCn1c(SCC(O)Cn2c3ccccc3c3ccccc32)nnc1-c1ccco1 (stereo not given)	KCNK9 inh -7.2
CCOC(=O)Nc1cccc(OCC(=O)Nc2ccc3c(c2)CCC3)c1	none (no result: KCNQ1 inh, KCNQ1 pot, KCC2 mod, KCNK9 inh, hERG rescue)
COc1cccc2sc(Nc3nnc(-c4cccs4)o3)nc12	KCNQ1 pot 19, KCC2 mod 58, hERG rescue 34
CC(=O)c1c(OC(=O)c2ccco2)c2ccccc2n1C	none (no result: KCC2 mod)
O=c1nc(-c2ccccc2)c(-c2ccccc2)n[nH]1	none (no result: KCC2 mod)
CC(=O)C1=C(C)NC(SCC(=O)Nc2nc3ccccc3s2)=C(C#N)C1c1ccc(Cl)cc1 (stereo not given)	KCNQ1 inh 7
NC1=NC(c2cn[nH]c2-c2ccc(F)cc2)n2c(nc3ccccc32)N1 (stereo not given)	none (no result: KCNK3 inh)
CC(=O)Nc1ccc(N=Nc2c(C)[nH]n(C(N)=S)c2=O)cc1	none
CCOc1cc(C#N)ccc1OCC(=O)N1CCN(C(=O)c2cccs2)CC1	none (no result: KCNQ1 inh, KCNQ1 pot, KCC2 mod, KCNK9 inh, hERG rescue)
CC1=CC2=NC(=O)/C(=C\c3cccn3CCOc3cc(C)cc(C)c3)C(=N)N2O1	KCNK9 inh -7.9
CCc1cc2c(=O)c(-c3ccc4c(c3)OCCO4)coc2cc1OS(C)(=O)=O	KCNQ1 inh 6
Cc1ccc(NC(=O)CNC(=O)c2ccc(OC(F)F)cc2)cc1S(=O)(=O)N1CCCCCC1	none (no result: KCNQ1 inh, KCNQ1 pot, KCC2 mod, KCNK9 inh, hERG rescue)
Cc1ccc(S(=O)(=O)N2CCCCC2)cc1NC(=O)C1CCC1	none (no result: KCNQ1 inh, KCNQ1 pot, KCC2 mod, KCNK9 inh, hERG rescue)
COc1ccc(Br)cc1CN(C)C(C)C(=O)Nc1cc([N+](=O)[O-])ccc1OC (stereo not given)	none
CCOC(=O)C(=CNc1ccc(Oc2cccnc2)nc1)C(=O)OCC	hERG rescue 4.6
CCOc1ccc(S(=O)(=O)N2CCC(C(=O)NCc3cccnc3)CC2)cc1C	none (no result: KCC2 mod)
N#Cc1c(SCc2ccccc2)nc(N2CCOCC2)c2c1CCCC2	none (no result: KCNQ1 inh, KCNQ1 pot, KCC2 mod, KCNK9 inh, hERG rescue)
Cc1cc(=O)oc2cc(OC(C(=O)O)c3ccccc3)ccc12 (stereo not given)	hERG rescue 6.7 (no result: KCC2 mod)
C=CCC1NS(=O)(=O)OCC1C(C)C (stereo not given)	none (no result: KCC2 mod)
Fc1ccccc1Oc1nc(-c2ccncc2)nc2ccccc12	none
Cc1ccc(NCCC(=O)c2cccc([N+](=O)[O-])c2)cc1	KCNQ1 inh 9 (no result: KCC2 mod)
CC1(C(=O)CSc2ncn[nH]2)CCC(=O)O1 (stereo not given)	hERG rescue 5.0 (no result: KCNK3 inh)
NS(=O)(=O)c1ccc(Sc2nc3ccccc3s2)c([N+](=O)[O-])c1	none
O=C(Nc1ccccc1)OCCOc1ccccc1	none
O=C(CCCCCn1c(SCC(=O)c2ccccc2)nc2ccccc2c1=O)NCc1ccco1	none
O=C(N/N=C\c1ccc[nH]1)C1COc2ccccc2O1 (stereo not given)	none
CC(OC(=O)c1nsc(Cl)c1Cl)C(=O)NCCc1ccccc1 (stereo not given)	none (no result: KCC2 mod)
Cc1c(-c2ccccc2)oc2c(C(=O)N3CCN(c4ccc([N+](=O)[O-])cc4)CC3)cccc2c1=O	KCNK9 inh -7.1
CC[n+]1ccccc1/C=C/c1ccc(N(C)C)cc1	KCNQ1 inh 8
CC(C)c1onc(C(=O)N2CCOCC2)c1[N+](=O)[O-]	none
COc1ccc(C)cc1NC(=O)CNC(=O)[C@@H]1Cc2ccccc2CN1	none (no result: KCC2 mod)
C=CCNC(=S)Nc1nc2c(cc1C(=O)OCC)CCCC2	KCC2 mod 63.1
CC(C)C[C@@H](CO)N1CCN(CC(C)C)CCC1=O	hERG rescue 5.7 (no result: KCC2 mod)
Cc1ccc(CN(C(=O)c2csnn2)C(C(=O)NC2CCCC2)c2ccc(C)o2)cc1 (stereo not given)	KCNK9 inh -6.8
Cc1cccc(N(CC(=O)NC2CCCC2)C(=O)c2csnn2)c1C	KCNQ1 pot 8 (no result: KCC2 mod)
Cc1cccc(C(=O)Nc2cccc3cccnc23)c1	none (no result: KCC2 mod)
CCOC(=O)N1CCC(N(CCN(C)C)C(=S)Nc2ccccc2Cl)CC1	none
O=C(CN1CCN(c2ccc(O)cc2)CC1)N(C1CC1)C1CCS(=O)(=O)C1 (stereo not given)	none (no result: KCNQ1 inh, KCNQ1 pot, KCC2 mod, KCNK9 inh, hERG rescue)
